The text below walks through data of ChEMBL document CHEMBL3407378, “Design, synthesis and biological evaluation of novel 7-alkylamino substituted benzo[a]phenazin derivatives as dual topoisomerase I/II inhibitors” (Eur J Med Chem, 2015).

In general, IC50 refers to the concentration needed to halve the response being measured. Lower therefore signals greater potency. In general, inhibition refers to how much of the control response was suppressed. A lower inhibition goes with a weak effect.

In one experiment the test system is K562. Briefly: Cytotoxicity against human K562 cells after 48 hrs by MTT assay. The following applies: K562, 48 h. It is filed as functional, cell-based. The method in brief: (§1)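 Cells seeded 1 × 10^4 per well and incubated overnight, then given compound at 0–50 µM for 48 h. MTT added (20 µL of 5 mg/mL stock) for 4 h at 37 °C; formazan dissolved in DMSO, absorbance read at 570 nm. Triplicates; IC50 from mean OD versus concentration curves.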
A general note: Tetrazolium dyes change colour on reduction, which living cells bring about.

Experiment [1] is described as follows: Cytotoxicity against human HL60 cells after 48 hrs by MTT assay. It is filed as functional, cell-based. The conditions noted are these: HL-60, 48 h. In a few lines:
as §1

In the next experiment the test system is A549. As to the kind of experiment: Cytotoxicity against human A549 cells after 48 hrs by MTT assay. Format: functional, cell-based. The conditions noted are these: A549, 48 h. In a few lines: as §1
In the next experiment the test system is HeLa. Briefly: Cytotoxicity against human HeLa cells after 48 hrs by MTT assay. It is filed as functional, cell-based. The method in brief:
as §1

Experiment [2] concerns the target T1, DNA topoisomerase 1 (Homo sapiens) (UniProt P11387).
T1 sequence (whole entry): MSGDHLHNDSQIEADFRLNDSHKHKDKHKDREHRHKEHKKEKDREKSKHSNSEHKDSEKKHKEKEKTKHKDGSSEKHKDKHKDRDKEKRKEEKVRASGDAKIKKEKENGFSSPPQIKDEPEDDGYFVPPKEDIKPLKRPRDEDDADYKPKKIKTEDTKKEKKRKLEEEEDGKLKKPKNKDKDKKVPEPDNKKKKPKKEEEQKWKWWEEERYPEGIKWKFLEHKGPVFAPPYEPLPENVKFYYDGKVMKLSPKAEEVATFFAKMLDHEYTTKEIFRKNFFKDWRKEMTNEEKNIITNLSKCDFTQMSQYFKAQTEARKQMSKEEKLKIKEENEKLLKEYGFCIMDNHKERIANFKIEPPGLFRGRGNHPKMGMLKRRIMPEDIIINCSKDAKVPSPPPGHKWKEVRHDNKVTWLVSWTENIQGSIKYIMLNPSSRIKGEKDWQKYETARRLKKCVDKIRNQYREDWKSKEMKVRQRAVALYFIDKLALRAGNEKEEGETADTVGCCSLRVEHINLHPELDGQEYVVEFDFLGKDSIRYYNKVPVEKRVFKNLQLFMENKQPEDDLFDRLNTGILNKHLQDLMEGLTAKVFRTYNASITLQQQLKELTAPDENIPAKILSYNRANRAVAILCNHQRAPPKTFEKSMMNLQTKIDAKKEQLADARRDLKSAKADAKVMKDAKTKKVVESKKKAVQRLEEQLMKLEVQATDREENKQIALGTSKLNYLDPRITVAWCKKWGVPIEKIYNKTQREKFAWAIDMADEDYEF
As to the kind of experiment: Inhibition of Topo 1 (unknown origin)-mediated relaxation of supercoiled pBR322 plasmid at 25 uM after 30 mins by agarose gel electrophoresis. In a few lines:
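Topo I with supercoiled pBR322 and compound, 30 min at 37 °C. Stopped with SDS/bromophenol blue/glycerol dye; run on 1% agarose gel in TAE for 1 h and stained with Gel Red.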

The target in experiment [3] is DNA topoisomerase 2-alpha (Homo sapiens) (UniProt P11388). As to the kind of experiment: Inhibition of human Topo 2-mediated relaxation of supercoiled pBR322 plasmid at 25 to 50 uM after 30 mins by agarose gel electrophoresis.
Sequence of DNA topoisomerase 2-alpha (Homo sapiens) (P11388 whole entry): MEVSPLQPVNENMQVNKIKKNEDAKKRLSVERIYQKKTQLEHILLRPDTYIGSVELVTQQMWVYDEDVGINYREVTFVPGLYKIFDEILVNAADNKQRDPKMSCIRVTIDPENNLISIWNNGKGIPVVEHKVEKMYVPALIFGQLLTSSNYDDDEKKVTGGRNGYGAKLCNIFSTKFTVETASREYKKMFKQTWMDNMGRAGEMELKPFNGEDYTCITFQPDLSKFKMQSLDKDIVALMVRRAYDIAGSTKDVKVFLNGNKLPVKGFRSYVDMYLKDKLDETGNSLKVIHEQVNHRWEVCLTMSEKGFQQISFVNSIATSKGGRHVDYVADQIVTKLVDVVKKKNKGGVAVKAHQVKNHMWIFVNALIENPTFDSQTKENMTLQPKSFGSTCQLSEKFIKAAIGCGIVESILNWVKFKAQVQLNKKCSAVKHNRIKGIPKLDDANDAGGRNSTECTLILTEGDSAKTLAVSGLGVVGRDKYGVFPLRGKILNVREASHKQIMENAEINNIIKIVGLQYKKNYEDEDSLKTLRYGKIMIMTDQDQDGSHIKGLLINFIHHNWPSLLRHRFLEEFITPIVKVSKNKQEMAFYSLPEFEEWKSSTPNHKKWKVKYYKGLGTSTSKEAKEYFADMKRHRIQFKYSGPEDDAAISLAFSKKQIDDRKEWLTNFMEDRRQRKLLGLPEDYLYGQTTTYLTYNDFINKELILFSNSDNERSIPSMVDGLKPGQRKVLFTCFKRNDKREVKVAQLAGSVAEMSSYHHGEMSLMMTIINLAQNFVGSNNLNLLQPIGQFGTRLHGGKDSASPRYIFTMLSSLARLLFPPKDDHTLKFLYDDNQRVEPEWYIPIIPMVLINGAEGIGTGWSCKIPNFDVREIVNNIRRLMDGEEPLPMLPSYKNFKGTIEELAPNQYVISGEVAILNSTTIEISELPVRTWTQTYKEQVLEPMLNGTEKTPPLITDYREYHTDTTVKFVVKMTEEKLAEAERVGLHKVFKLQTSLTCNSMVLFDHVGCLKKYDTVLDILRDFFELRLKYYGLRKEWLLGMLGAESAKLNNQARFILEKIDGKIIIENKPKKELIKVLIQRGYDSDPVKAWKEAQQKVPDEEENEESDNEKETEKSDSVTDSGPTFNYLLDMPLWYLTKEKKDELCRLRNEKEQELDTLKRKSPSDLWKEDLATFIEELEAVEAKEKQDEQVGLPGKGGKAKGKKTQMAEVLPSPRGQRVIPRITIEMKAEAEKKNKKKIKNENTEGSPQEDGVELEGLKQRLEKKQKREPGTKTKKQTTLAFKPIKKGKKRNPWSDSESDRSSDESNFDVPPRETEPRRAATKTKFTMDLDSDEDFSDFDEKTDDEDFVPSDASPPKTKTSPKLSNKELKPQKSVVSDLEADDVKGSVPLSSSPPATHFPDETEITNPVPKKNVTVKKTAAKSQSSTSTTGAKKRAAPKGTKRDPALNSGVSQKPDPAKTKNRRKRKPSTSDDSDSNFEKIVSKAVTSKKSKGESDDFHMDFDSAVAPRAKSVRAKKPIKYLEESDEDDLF
Experiment [4] shares this target. Briefly: Inhibition of human Topo 2-mediated relaxation of supercoiled pBR322 plasmid at 25 uM after 30 mins by agarose gel electrophoresis.
For experiment [5] the target is unchanged. Briefly: Inhibition of human Topo 2 ATPase domain expressed in yeast BCY123 strain at 25 uM after 1 hr by nonisotopic malachite green assay. The method in brief: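 Human Topo II ATPase domain overexpressed in yeast BCY123 and purified. Assay buffer: 100 mM Tris-HCl pH 7.4, 20 mM KCl, 6 mM MgCl2. Reaction of 25 µL with compound, started with 1 mM ATP, 1 h at 37 °C. Phosphate detected with malachite green at OD620. No-enzyme background set as 100% inhibition and enzyme-only as 0%.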

Active and inactive are the calls of the source. The rule behind the calls is not given here. A value given as a limit tells only on which side of the number the result lay.

Consider `CN1CCN(CCCn2c3cc(=O)c4ccccc4c-3nc3ccccc32)CC1`, for which the half-maximal inhibitory concentration (IC50) with K562 was determined as 24 µM; in experiment [1], 1.22 µM; in the experiment on A549, 23.6 µM; with HeLa it was 26.7 µM.
Turning to `COc1ccc2nc3c4ccccc4c(=O)cc-3n(CCCN(C)C)c2c1`, the IC50 was determined as 5.53 µM with K562, 0.18 µM in experiment [1], 30.5 µM in the experiment with A549 and 5.51 µM in the experiment with HeLa. Further, the “Topo I relaxation inhibition (active/not active)” value in experiment [2] was “Active”.
For `COc1ccc2c3nc4ccccc4n(CCCN(C)C)c-3cc(=O)c2c1` the same measures were 6.12 µM, 0.15 µM, 24.6 µM, 28.4 µM and “inactive”.
For `CN1CCN(CCn2c3cc(=O)c4ccccc4c-3nc3ccccc32)CC1` the same measures were 21.6 µM, 0.38 µM, 25.3 µM, 28.9 µM and “Active”.
Consider `CCN(CC)CCCCn1c2cc(=O)c3ccccc3c-2nc2ccccc21`, for which the IC50 with K562 was 26 µM; in experiment [1] it was 0.22 µM; with A549, 18.9 µM; with HeLa, 29.4 µM.
For `CCN(CC)CCn1c2cc(=O)c3ccccc3c-2nc2ccccc21`, in that order: 25.6 µM, 0.31 µM, 29.2 µM and 25.4 µM.
Turning to `CN(C)CCCn1c2cc(=O)c3ccccc3c-2nc2ccccc21`, the “Topo 2 inhibition (active/not active)” value in experiment [3] was “Active”. Besides, the half-maximal inhibitory concentration (IC50) in the experiment with K562 is 5.93 µM; in experiment [1], 0.21 µM; in the experiment on A549, 13.5 µM; in the experiment with HeLa, 8.41 µM. The “Topo I relaxation inhibition (active/not active)” value in experiment [2] is “Active”.
For `O=c1cc2n(CCCN3CCOCC3)c3ccccc3nc-2c2ccccc12`, the IC50 is 25.2 µM with K562, 1.28 µM in experiment [1], 45.4 µM with A549 and > 50 µM in the experiment with HeLa.
In the case of `CN(C)CCCn1c2cc(=O)c3ccccc3c-2nc2cc(Cl)ccc21`, the IC50 was found to be 20.4 µM in the experiment on K562, 1.08 µM in experiment [1], 38.4 µM with A549 and 29.6 µM with HeLa.
In the case of `O=c1cc2n(CCCN3CCCCC3)c3ncccc3nc-2c2ccccc12`, the 50% inhibitory concentration (IC50) in the experiment with K562 was found to be 38.4 µM; in experiment [1], 0.63 µM; in the experiment on A549, 19.9 µM; with HeLa, 20.4 µM. Moreover, in experiment [4], the “Topo 2 inhibition (active/not active)” value was “inactive”. Besides, in experiment [2], the “Topo I relaxation inhibition (active/not active)” value is “inactive”.
`CCN(CC)CCCn1c2cc(=O)c3cc(OC)ccc3c-2nc2ccccc21`: the IC50 with K562 came out at 22 µM; in experiment [1], 0.23 µM; in the experiment on A549 it was 22.9 µM; with HeLa, 25.9 µM. Further, the “Topo I relaxation inhibition (active/not active)” value in experiment [2] is “inactive”.
Turning to `O=C1C=CC(=O)c2ccccc21`, the inhibition in experiment [5] amounted to 56%.
Regarding `COc1ccc2c(c1)nc1c3ccc(OC)cc3c(=O)cc-1n2CCCN(C)C`, the 50% inhibitory concentration (IC50) in the experiment with K562 amounted to 22 µM; in experiment [1], 0.65 µM; with A549, 34.5 µM; in the experiment with HeLa, 6.52 µM. Also, the “Topo I relaxation inhibition (active/not active)” value in experiment [2] is “inactive”.
As for `CN(C)CCn1c2cc(=O)c3ccccc3c-2nc2ccccc21`, in experiment [3], the “Topo 2 inhibition (active/not active)” value was “Active”. For the same molecule, the IC50 in the experiment on K562 was determined as 24.6 µM; in experiment [1], 0.31 µM; in the experiment on A549 it was 22.3 µM; in the experiment with HeLa it was 9.91 µM. The “Topo I relaxation inhibition (active/not active)” value in experiment [2] is “Active”.
Regarding `CCCn1c2cc(=O)c3ccccc3c-2nc2ccccc21`, the “Topo 2 inhibition (active/not active)” value in experiment [3] was “inactive”. Moreover, the IC50 with K562 is > 40 µM; in experiment [1], 32.1 µM; in the experiment with A549 it was > 50 µM; in the experiment with HeLa, > 50 µM.
As to `CCN(CC)CCCn1c2cc(=O)c3ccccc3c-2nc2ccccc21`, the IC50 stood at 24.8 µM with K562, 1.5 µM in experiment [1], 37.4 µM in the experiment with A549 and 44.5 µM in the experiment with HeLa.
For `COc1cc([C@@H]2c3cc4c(cc3[C@@H](O[C@@H]3O[C@@H]5CO[C@@H](C)O[C@H]5[C@H](O)[C@H]3O)[C@H]3COC(=O)[C@H]23)OCO4)cc(OC)c1O` [ETOPOSIDE], in that order: 1.64 µM, 0.06 µM, 8.91 µM and 0.54 µM.
Consider `O=c1cc2n(CCN3CCCCC3)c3ccccc3nc-2c2ccccc12`, for which, in experiment [3], the “Topo 2 inhibition (active/not active)” value is “Active”. The concentration for half-maximal inhibition (IC50) in the experiment with K562 is 25.2 µM; in experiment [1] it was 0.93 µM; in the experiment with A549, 37.3 µM; with HeLa it was 32 µM. Also, the “Topo I relaxation inhibition (active/not active)” value in experiment [2] was “inactive”.
Turning to `CN(C)CCCn1c2cc(=O)c3ccccc3c-2nc2cccnc21`, the IC50 in the experiment with K562 is 36.8 µM; in experiment [1], 0.62 µM; in the experiment with A549, 20.4 µM; with HeLa, 4.52 µM. Moreover, the “Topo 2 inhibition (active/not active)” value in experiment [4] is “inactive”. The “Topo I relaxation inhibition (active/not active)” value in experiment [2] is “inactive”.
In the case of `O=c1cc2n(CCN3CCOCC3)c3ccccc3nc-2c2ccccc12`, the concentration for half-maximal inhibition (IC50) was > 40 µM in the experiment with K562, 6.91 µM in experiment [1], > 50 µM with A549 and > 50 µM in the experiment with HeLa.
`COc1ccc2c(=O)cc3n(CCCN(C)C)c4ccccc4nc-3c2c1`: the IC50 is 7.13 µM in the experiment with K562, 0.22 µM in experiment [1], 33 µM in the experiment on A549 and 29.9 µM in the experiment on HeLa. For the same molecule, the “Topo 2 inhibition (active/not active)” value in experiment [4] was “Active”. The “Topo I relaxation inhibition (active/not active)” value in experiment [2] is “Active”.
As to `COc1ccc2c3nc4cc(Cl)ccc4n(CCCN(C)C)c-3cc(=O)c2c1`, the IC50 in the experiment with K562 is 22.8 µM; in experiment [1] it was 6.43 µM; with A549, 31.5 µM; with HeLa, 43 µM.
Consider `O=c1cc2n(CCCN3CCCCC3)c3ccccc3nc-2c2ccccc12`, for which the “Topo 2 inhibition (active/not active)” value in experiment [3] is “Active”. Also, the 50% inhibitory concentration (IC50) came out at 10.3 µM in the experiment with K562, 0.52 µM in experiment [1], 33 µM with A549 and 27.4 µM with HeLa. Further, in experiment [2], the “Topo I relaxation inhibition (active/not active)” value was “inactive”.
As for `O=c1cc2n(CCCN3CCCC3)c3ccccc3nc-2c2ccccc12`, the IC50 is 25.2 µM with K562, 0.22 µM in experiment [1], 35.7 µM with A549 and 30.3 µM in the experiment on HeLa.
As to `COc1ccc2c3nc4ccccc4n(CCN(C)C)c-3cc(=O)c2c1`, the half-inhibitory concentration (IC50) is 18.4 µM with K562, 2.85 µM in experiment [1], 38.5 µM in the experiment on A549 and 18.9 µM with HeLa.
As for `COc1ccc2c(c1)nc1c3ccccc3c(=O)cc-1n2CCCN(C)C`, the IC50 in the experiment on K562 is 20.2 µM; in experiment [1], 0.96 µM; in the experiment on A549, 25.9 µM; in the experiment with HeLa, 24.9 µM. Further, the “Topo I relaxation inhibition (active/not active)” value in experiment [2] is “inactive”.
